Experimental data reported in ChEMBL document CHEMBL4270638, “Sulfonyl-containing phenyl-pyrrolyl pentane analogues: Novel non-secosteroidal vitamin D receptor modulators with favorable physicochemical properties, pharmacokinetic properties and anti-tumor activity” (Eur J Med Chem, 2018).
Active and inactive are the calls of the source. No cut-off for these calls is given here.

Key:
BXPC-3 = experiment: Antiproliferative activity against human BxPC3 cells after 24 hrs by MTT assay; assay type: functional, cell-based; details: BXPC-3, 24 h
PC-3 = experiment: Antiproliferative activity against human PC3 cells after 24 hrs by MTT assay; assay type: functional, cell-based; details: PC-3, 24 h
[1] = molecular target: T1, Retinoic acid receptor RXR-alpha/Vitamin D3 receptor (Homo sapiens, UniProt P11473+P19793); experiment: Transactivation of recombinant human VDR/RXRalpha expressed in HEK293 cells after 24 hrs by Dual-luciferase reporter gene assay; assay type: cell-based
T1 sequence (P11473 whole entry): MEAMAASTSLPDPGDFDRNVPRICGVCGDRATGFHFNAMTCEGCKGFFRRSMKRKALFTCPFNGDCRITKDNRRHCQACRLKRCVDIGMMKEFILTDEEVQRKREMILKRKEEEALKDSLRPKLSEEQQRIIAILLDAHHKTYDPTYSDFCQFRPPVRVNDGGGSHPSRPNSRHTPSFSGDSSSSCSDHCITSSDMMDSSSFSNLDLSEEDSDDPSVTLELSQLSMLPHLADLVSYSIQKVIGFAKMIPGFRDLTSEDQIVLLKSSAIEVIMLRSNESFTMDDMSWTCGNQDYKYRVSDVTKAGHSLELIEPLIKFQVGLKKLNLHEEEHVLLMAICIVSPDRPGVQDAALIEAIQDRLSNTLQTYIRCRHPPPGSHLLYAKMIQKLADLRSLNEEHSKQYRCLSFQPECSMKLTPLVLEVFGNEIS
T1 sequence (P19793 whole entry): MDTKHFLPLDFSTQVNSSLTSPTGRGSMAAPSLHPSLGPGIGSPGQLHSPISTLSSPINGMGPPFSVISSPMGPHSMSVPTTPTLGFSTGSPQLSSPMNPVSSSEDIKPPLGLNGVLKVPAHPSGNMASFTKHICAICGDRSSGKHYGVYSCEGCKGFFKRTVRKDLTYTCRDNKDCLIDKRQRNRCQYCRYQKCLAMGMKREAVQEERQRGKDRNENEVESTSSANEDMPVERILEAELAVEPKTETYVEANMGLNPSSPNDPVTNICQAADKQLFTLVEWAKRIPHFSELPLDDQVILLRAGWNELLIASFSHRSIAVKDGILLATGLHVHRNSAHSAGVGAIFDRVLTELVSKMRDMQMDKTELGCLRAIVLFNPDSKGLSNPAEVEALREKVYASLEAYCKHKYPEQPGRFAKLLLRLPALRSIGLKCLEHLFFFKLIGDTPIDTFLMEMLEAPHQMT

MCF7 [2] = experiment: Cell cycle arrest in human MCF7 cells expressing scrambled siRNA assessed as accumulation at G0/G1 phase at 1 uM after 24 hrs by propidium iodide staining based flow cytometry (reference value: 49.28%); assay type: functional
MCF7 [3] = experiment: Antiproliferative activity against human MCF7 cells expressing VDR siRNA assessed as reduction in BrdU incorporation after 16 hrs by ELISA; assay type: functional, cell-based; details: MCF7, 16 h
MCF7 [4] = experiment: Cell cycle arrest in human MCF7 cells expressing scrambled siRNA assessed as accumulation at G2/M phase at 1 uM after 24 hrs by propidium iodide staining based flow cytometry (reference value: 19.6%); assay type: functional
MCF7 [5] = experiment: Cell cycle arrest in human MCF7 cells expressing VDR siRNA assessed as accumulation at G0/G1 phase at 1 uM after 24 hrs by propidium iodide staining based flow cytometry (reference value: 49.17%); assay type: functional
MCF7 [6] = experiment: Induction of apoptosis in human MCF7 cells expressing scrambled siRNA assessed as live cells at 1 uM after 24 hrs by Annexin-V-FITC/propidium iodide staining based flow cytometry (reference value: 97.93%); assay type: functional
MCF7 [7] = experiment: Induction of apoptosis in human MCF7 cells expressing scrambled siRNA assessed as late apoptotic cells at 1 uM after 24 hrs by Annexin-V-FITC/propidium iodide staining based flow cytometry (reference value: 0.98%); assay type: functional
[8] = Half life in Sprague-Dawley rat at 20 mg/kg, ip by HPLC method; assay type: ADME, organism-based; details: in vivo
Summary of the method: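 Male Sprague-Dawley rats, 180–220 g, n = 3 per group. Dosed iv at 5 mg/kg or ip at 20 mg/kg in ethanol/EL/saline (1:1:18). Plasma sampled at 0, 0.083, 0.167, 0.25, 0.5, 1, 2, 4, 8, 12 and 24 h and centrifuged 12000 rpm for 10 min. Plasma drug measured by HPLC; parameters by PK modelling; mean ± SD.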

MCF7 [9] = experiment: Antitumor activity against human MCF7 cells xenografted in Balb/c nude mouse assessed as increase in p21 expression at 10 mg/kg, ip administered three times a week for three weeks starting from day 7 after tumor cell inoculation by immunohistochemical analysis; assay type: functional, organism-based
MCF7 [10] = experiment: Antitumor activity against human MCF7 cells xenografted in Balb/c nude mouse assessed as increase in Bax expression at 10 mg/kg, ip administered three times a week for three weeks starting from day 7 after tumor cell inoculation by immunohistochemical analysis; assay type: functional, organism-based
Mus musculus = experiment: Hypercalcemic effect in Balb/c nude mouse xenografted with human MCF7 cells assessed as effect on serum calcium level at 10 mg/kg, ip administered three times a week for three weeks starting from day 7 after tumor cell inoculation measured on day 17 during compound dosing (reference value: 0.6 umol/ml); assay type: ADME, organism-based; details: in vivo

In the case of `CCN(CC)CCNC(=O)c1cc(C(CC)(CC)c2ccc(OCS(=O)(=O)c3ccccc3)c(C)c2)cn1CC`, the IC50 (BXPC-3) is reported as 4.69 µM, the IC50 (PC-3) is reported as 6.08 µM and the EC50 [1] is reported as 38.2 nM. The Activity (MCF7 [2]) was 55.96%, the IC50 (MCF7 [3]) was > 50 µM and the Activity (MCF7 [4]) was 13.22%. The Activity (MCF7 [5]) was 50.69%, the Activity (MCF7 [6]) was 94.96% and the Activity (MCF7 [7]) was 3.37%. For the same molecule, the half-life [8] was 459 min, the Activity (MCF7 [9]) was “Active” and the Activity (MCF7 [10]) was “Active”. The Activity (Mus musculus) was “Non-Toxic”.

`CCN(CC)CCNC(=O)c1ccc(C(CC)(CC)c2ccc(OCSC)c(C)c2)n1CC` showed an IC50 (BXPC-3) of 5.13 µM, an IC50 (PC-3) of 4.01 µM and an EC50 [1] of 6.41 nM. The Activity (MCF7 [2]) was 55.26%, the IC50 (MCF7 [3]) was > 50 µM and the Activity (MCF7 [4]) was 15.96%. The Activity (MCF7 [5]) was 50.3%, the Activity (MCF7 [6]) was 94.7% and the Activity (MCF7 [7]) was 3.65%. The half-life [8] was 645 min, the Activity (MCF7 [9]) was “Active” and the Activity (MCF7 [10]) was “Active”. The Activity (Mus musculus) was “Non-Toxic”.
